Measured values collected from several papers.
Medium: plasma

`Cc1nc2ccc(OCc3ccc(C(F)(F)F)cc3)cc2[nH]1` gave a CL/F of 12.7 mL/min/kg (male BALB/c mouse; oral; 10 mg/kg).
`CCCC[C@@H](NC(=O)[C@@H](Cc1cn(C(=O)OC)c2ccccc12)NC(=O)[C@H](CC(C)(C)C)NC(=O)N1[C@H](C)CCC[C@@H]1C)C(=O)O` has a clearance of 222 mL/min/kg (male CD-1 mouse; intravenous; 3 mg/kg).
`Oc1ccc([C@@H]2Oc3ccc(O)cc3[C@@H]3CCC[C@@H]32)cc1` has a clearance of 1.67 mL/min (male C57BL/6 mouse; intravenous; 1 mg/kg).
`Cc1cc(-c2ccnc3[nH]cc(F)c23)cc(F)c1[C@@]1(O)[C@H](C)CN(C(=O)CN)C[C@@H]1C` gave a clearance of 0.775 mL/min/kg (male CD-1 mouse; intravenous; 1 mg/kg).
`Cc1ncsc1-c1ccc([C@H](C)NC(=O)[C@@H]2C[C@@H](O)CN2C(=O)[C@@H](NC(=O)CCCCCCCCC(=O)N2CCC(n3cc(-c4ccc5c(c4)CCN5C(=O)Cc4cccc(OC(F)(F)F)c4)c4c(N)ncnc43)CC2)C(C)(C)C)cc1` gave a clearance of 13.3 mL/min/kg (male C57BL/6 mouse; intravenous; 1 mg/kg).
The CL/F of `OCc1nc2ccc(NCc3ccc(C(F)(F)F)cc3)cc2[nH]1` is reported as 61.2 mL/min/kg (male BALB/c mouse; oral; 10 mg/kg).
The clearance of `Cc1cc(-c2ccnc3[nH]cc(F)c23)cc(F)c1[C@@]1(O)[C@H](C)CN(C2CCS(=O)(=O)CC2)C[C@@H]1C` is reported as 5.86 mL/min/kg (male CD-1 mouse; intravenous; 1 mg/kg).
`Cc1ncsc1-c1ccc([C@H](C)NC(=O)[C@@H]2C[C@@H](O)CN2C(=O)[C@@H](NC(=O)CCCCCCCCCCC(=O)NCCCn2cc(-c3ccc4c(c3)CCN4C(=O)Cc3cccc(OC(F)(F)F)c3)c3c(N)ncnc32)C(C)(C)C)cc1` has a clearance of 19.8 mL/min/kg (mouse; intravenous; 1 mg/kg).
With `NCc1cc2c(cc1F)C(=O)N(C1CCC(=O)NC1=O)C2` (stereo not drawn) the clearance was 112 mL/min/kg (male CD-1 mouse; intravenous; 1 mg/kg).
For `CN(C)C(=O)c1cc2cnc(Nc3ccc(-c4ccc5c(=O)cc(N6CCOCC6)oc5c4)cc3)nc2n1C1CCCC1`, the CL/F was 120 mL/min/kg (BALB/c mouse; oral; 20 mg/kg).
`C=CCn1c(=O)c2cnc(Nc3ccc(N4CCN(C)CC4)cc3)nc2n1-c1ccc2c(n1)[C@@](O)(CC)CC2` has a clearance of 54 mL/min/kg (mouse; intravenous; 3 mg/kg).
`Cc1ccc(OCC(=O)N[C@@H](Cc2c[nH]c3ccccc23)C(=O)OC(C)C)cc1` has a clearance of 5.5 mL/min/kg (male Sprague-Dawley mouse; intravenous; 10 mg/kg).
`O=C1CCC(N2Cc3cc(C4CCN(Cc5ccccc5)CC4)ccc3C2=O)C(=O)N1` (stereo not drawn) has a clearance of 48 mL/min/kg (male CD-1 mouse; intravenous; 1 mg/kg).
For `O=C1CCC(N2Cc3cc(CO)c(F)cc3C2=O)C(=O)N1` (stereo not drawn), the clearance was 52.9 mL/min/kg (male CD-1 mouse; intravenous; 1 mg/kg).
The clearance of `Cc1ncsc1-c1ccc([C@H](CC(=O)N2CC3(C2)CN(c2ccc(C#Cc4ccc(C(=O)N5CCC(n6cc(-c7ccc8c(c7)CCN8C(=O)Cc7cccc(OC(F)(F)F)c7)c7c(N)ncnc76)CC5)cc4)cn2)C3)NC(=O)[C@@H]2C[C@@H](O)CN2C(=O)[C@@H](NC(=O)C2(F)CC2)C(C)(C)C)cc1` is reported as 2.8 mL/min/kg (male C57BL/6 mouse; intravenous; 1 mg/kg).
